The source of these data is PubChem BioAssay AID488843 (Broad Institute, 2010).

Structures are written as SMILES. Activity calls are given as the source filed them.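 How the source made its calls: active means compound whose fitted half-maximal VEGF mRNA rise lies within ten times its top tested dose; inconclusive means flat response of 30 to 70% or a poor curve fit; inactive means the rest, including reverse-direction effects.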

The first test deals with U2OS VEGF mRNA induction, RT-PCR. In words: HIF target gene expression activators – cell-based, U2OS, RT-PCR, dry powder, dose response (AID 488843).
Details: not given
The procedure, abridged: (§1)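 Assay system: U2OS osteosarcoma cells, VEGF-A transcript / Dosing: dose-response series of compounds, pinned in duplicate / Detection: multiplex TaqMan RT-qPCR, VEGF-A FAM, beta-actin VIC / Schedule: 24 h pre-growth, 24 h treatment, 37 °C / Replicates: duplicates / Controls: DMSO wells as negative reference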
On to `CN(C)c1nc(-c2ccccn2)nnc1-c1ccccc1`, for which the AC50 was 6.38 µM.

Take `O=C(NCCCCO)c1cc(-c2ccccc2)on1`: the AC50 was 8.59 µM. Still for that read-out and setting: the figure for `O=C(NCC1CC1)c1cc(-c2ccccc2)on1` is 14.4 µM; for `c1ccc(-c2nnc(-c3ccccn3)nc2NCC2CCCCC2)cc1` it is 3.04 µM.

`c1ccc(-c2nnc(-c3ccccn3)nc2NCCCN2CCOCC2)cc1`: the AC50 was 9.7 µM. The same measure, in the same setting: with `O=C(NCCN1CCOCC1)c1cc(-c2ccccc2)on1` the figure was 19.6 µM; with `OCC1CCN(c2nc(-c3ccccn3)nnc2-c2ccccc2)CC1`, 11.1 µM; with `c1ccc(-c2nnc(-c3ccccn3)nc2Nc2cnc3ccccc3n2)cc1`, 4.81 µM. Still for that read-out and setting: with `Cc1ccc(Nc2nc(-c3ccccn3)nnc2-c2ccccc2)cn1` the figure was 8.83 µM; with `Cc1ccc(NC(=O)c2cc(-c3ccccc3)on2)cn1`, 38 µM; with `c1ccc(-c2nnc(-c3ccccn3)nc2Nc2nc3ccccc3s2)cc1`, 1.71 µM.

Turning to `Cc1cccc(Nc2nc(-c3ccccn3)nnc2-c2ccccc2)n1`, the AC50 is 12.9 µM.

As for `c1ccc(-c2csc(Nc3nc(-c4ccccn4)nnc3-c3ccccc3)n2)cc1`, the AC50 is 2.69 µM.

As to `c1ccc(-c2nnc(-c3ccccn3)nc2N2CCC(N3CCOCC3)CC2)cc1`, the AC50 was 8.46 µM. Same read-out and setting: the figure for `c1ccc(CNc2nc(-c3ccccn3)nnc2-c2ccccc2)cc1` is 7.55 µM; for `c1ccc(-c2cnc(Nc3nc(-c4ccccn4)nnc3-c3ccccc3)s2)cc1` it is 4.96 µM; for `O=C(NCCCn1ccnc1)c1cc(-c2ccccc2)on1` it is 16 µM. Still for that read-out and setting: the figure for `CC(C)(C)CCNc1nc(-c2ccccn2)nnc1-c1ccccc1` is 3.58 µM; for `OCCCNc1nc(-c2ccccn2)nnc1-c1ccccc1` it is 10.7 µM. Same read-out and setting: with `Cn1c(-c2ccccc2)cnc1Nc1nc(-c2ccccn2)nnc1-c1ccccc1` the figure was 5.34 µM. Turning to `C=CCNc1nc(-c2ccccn2)nnc1-c1ccccc1`, the AC50 is 7 µM. The same measure, in the same setting: the figure for `c1ccc(-c2nnc(Nc3nc(-c4ccccn4)nnc3-c3ccccc3)s2)cc1` is 2.81 µM; for `CCCCNC(=O)c1cc(-c2ccccc2)on1` it is 12.4 µM. Same read-out and setting: with `O=C(NCCCN1CCOCC1)c1cc(-c2ccccc2)on1` the figure was 30.7 µM; with `c1ccc(-c2nnc(-c3ccccn3)nc2N2CCN(c3ccncc3)CC2)cc1`, 7.31 µM; with `c1ccc(-c2nnc(-c3ccccn3)nc2NCC2CC2)cc1`, 8.4 µM.

`O=C(Nc1ccc2ccccc2n1)c1cc(-c2ccccc2)on1`: the AC50 is 7.99 µM. `Cc1cccc(CNc2nc(-c3ccccn3)nnc2-c2ccccc2)c1`: the AC50 was 3.83 µM. The same measure, in the same setting: the figure for `O=C(NCCCO)c1cc(-c2ccccc2)on1` is 22.3 µM. Same read-out and setting: the figure for `Cc1ccc(CNc2nc(-c3ccccn3)nnc2-c2ccccc2)cc1` is 3.46 µM; for `Cc1ccccc1CNc1nc(-c2ccccn2)nnc1-c1ccccc1` it is 5.64 µM; for `c1ccc(-c2nnc(-c3ccccn3)nc2NCCN2CCOCC2)cc1` it is 8.52 µM. As for `CN1CCN(c2nc(-c3ccccn3)nnc2-c2ccccc2)CC1`, the AC50 was 8.76 µM.

Tested on in a further test: not listed separately
Described as above. The settings on record: U2OS VEGF mRNA induction, RT-PCR; at 38 µM (top of the series). Summed up: as §1
For the molecule `O=C(NCc1ccccc1)c1cc(-c2ccccc2)on1`, the activation (VEGF mRNA increase) was 12.2% (inactive). For `Cn1c(NC(=O)c2cc(-c3ccccc3)on2)nc2ccccc21`, the activation (VEGF mRNA increase) was 2.87% (inactive). In the case of `O=C(c1cc(-c2ccccc2)on1)N1CCC(N2CCOCC2)CC1`, the activation (VEGF mRNA increase) is 13% (inactive). With `Cn1c(-c2ccccc2)cnc1NC(=O)c1cc(-c2ccccc2)on1`, the activation (VEGF mRNA increase) is -1.36% (inactive).

As to `O=C(Nc1cnc2ccccc2c1)c1cc(-c2ccccc2)on1`, the activation (VEGF mRNA increase) was 3.98% (inactive). As for `O=C(Nc1ncc2ccccc2n1)c1cc(-c2ccccc2)on1`, the activation (VEGF mRNA increase) is 17.1% (inactive). `O=C(c1cc(-c2ccccc2)on1)N1CCC(CO)CC1`: the activation (VEGF mRNA increase) is 14.4% (inactive).

Turning to `CC(C)(C)CCNC(=O)c1cc(-c2ccccc2)on1`, the activation (VEGF mRNA increase) is 13.5% (inactive).

On to `O=C(c1cc(-c2ccccc2)on1)N1CCC(N2CCCC2)CC1`, for which the activation (VEGF mRNA increase) was 9.95% (inactive). As for `O=C(Nc1nnc(-c2ccccc2)s1)c1cc(-c2ccccc2)on1`, the activation (VEGF mRNA increase) is 3.52% (inactive). Still for that read-out and setting: the figure for `O=C(Nc1ncc(-c2ccccc2)o1)c1cc(-c2ccccc2)on1` is 1.3% (inactive); for `Cc1cccc(CNC(=O)c2cc(-c3ccccc3)on2)c1` it is 11.8% (inactive). For the molecule `Cc1ccc(CNC(=O)c2cc(-c3ccccc3)on2)cc1`, the activation (VEGF mRNA increase) was -3.43% (inactive). Still for that read-out and setting: with `O=C(NC1Cc2ccccc2C1)c1cc(-c2ccccc2)on1` the figure was -0.187% (inactive); with `O=C(c1cc(-c2ccccc2)on1)N1CCc2cccnc21`, 5.19% (inactive).

As for `O=C(NCCN1CCCCC1)c1cc(-c2ccccc2)on1`, the activation (VEGF mRNA increase) was 14.3% (inactive). Same read-out and setting: with `O=C(NCC1CCCCC1)c1cc(-c2ccccc2)on1` the figure was -2.06% (inactive); with `O=C(c1cc(-c2ccccc2)on1)N1CCN(c2ccncc2)CC1`, 34.7% (inactive). Same read-out and setting: the figure for `O=C(Nc1nc(-c2ccccc2)cs1)c1cc(-c2ccccc2)on1` is 3.91% (inactive). Take `Cc1cccc(NC(=O)c2cc(-c3ccccc3)on2)n1`: the activation (VEGF mRNA increase) is -4.09% (inactive). The same measure, in the same setting: the figure for `O=C(Nc1nc2ccccc2s1)c1cc(-c2ccccc2)on1` is 4.08% (inactive). The same measure, in the same setting: the figure for `CN(C)CCNC(=O)c1cc(-c2ccccc2)on1` is 4% (inactive); for `O=C(Nc1cn2ccccc2n1)c1cc(-c2ccccc2)on1` it is 20.3% (inactive); for `CN1CCN(C(=O)c2cc(-c3ccccc3)on2)CC1` it is -1.09% (inactive). Still for that read-out and setting: the figure for `O=C(NC1CCc2ccccc2C1)c1cc(-c2ccccc2)on1` (centres undefined) is 14.2% (inactive); for `Cc1ccccc1CNC(=O)c1cc(-c2ccccc2)on1` it is 22.6% (inactive).

What is called AC50 is the concentration at which the activity in the assay is half-maximal.
